Experiments:
HL-60 cells [1] = assay: Internucleosomal DNA fragmentation and cell cycle distribution; assay type: cell-based, human
In short: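 After 24 or 48 h treatment, HL-60 cells were permeabilized and stained with propidium iodide, and DNA content was measured by flow cytometry. 10^4 events were recorded per sample with debris excluded. Sub-G0/G1 was taken as internucleosomal DNA fragmentation, alongside G0/G1, S and G2/M fractions. Doxorubicin and oxaliplatin were positive controls; ANOVA with Student–Newman–Keuls test.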

HL-60 cells [2] = assay: Mitochondrial transmembrane potential; assay type: cell-based, human; details: HL-60, rhodamine 123, 24 h, p < 0.05; DOX 2 µM, OXA 2.5 µM
In short: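 HL-60 cells were grown in RPMI-1640 with 10% FBS, 2 mM L-glutamine and 50 µg/mL gentamycin at 37 °C, 5% CO2. After treatment, cells were loaded with rhodamine 123 (5 µg/mL) for 15 min at 37 °C in the dark and washed in saline.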

[3] = system: MCF-7 (human breast carcinoma); assay: Alamar blue cytotoxicity assay, MCF-7; assay type: cell-based
[4] = system: PBMC (human peripheral blood mononuclear cells); assay: Alamar blue cytotoxicity assay, PBMC; assay type: cell-based; details: read-out: IC50 in µM; PBMC non-cancer cells, alamar blue, 72 h
[5] = system: SCC-9 (human oral squamous cell carcinoma); assay: Alamar blue cytotoxicity assay, SCC-9; assay type: cell-based
HL-60 cells [6] = assay: Morphological analysis; assay type: cell-based, human; details: 24 and 48 h, DOX 2 µM, OXA 2.5 µM
In short: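 HL-60 cells were treated for 24 and 48 h, then stained with May-Grunwald-Giemsa and examined by light microscopy. In parallel, forward and side light scatter were quantified by flow cytometry, recording 10^4 events per sample with debris excluded. Vehicle was the negative control, with doxorubicin and oxaliplatin as positive controls.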

[7] = system: HCT116 (human colon carcinoma); assay: Alamar blue cytotoxicity assay, HCT116; assay type: cell-based
[8] = system: HL-60 (human promyelocytic leukemia); assay: Alamar blue cytotoxicity assay, HL-60; assay type: cell-based
[9] = system: K-562 (human chronic myelogenous leukemia); assay: Alamar blue cytotoxicity assay, K-562; assay type: cell-based
HL-60 cells [10] = assay type: cell-based, human; details: HL-60, 24 and 48 h, p < 0.05; DOX 2 µM, OXA 2.5 µM
calf thymus DNA (ctDNA) = assay: DNA intercalation assay; assay type: binding; details: cell-free, 15 µg/mL ctDNA, 1.5 µM ethidium bromide; complex 5, 10 and 20 µM; doxorubicin 10 µM
In short: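 Ethidium bromide displacement from calf thymus DNA in saline: 15 µg/mL ctDNA, 1.5 µM ethidium bromide, test compound at 5, 10 and 20 µM. Vehicle (0.1% DMSO) was the negative control and doxorubicin (10 µM) the positive control. Fluorescence was read at excitation 320 nm and emission 600 nm. Lower fluorescence was taken as intercalation.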

[11] = system: HSC-3 (human oral squamous cell carcinoma); assay: Alamar blue cytotoxicity assay, HSC-3; assay type: cell-based
ROS in HL-60 cells = assay: Intracellular reactive oxygen species levels; assay type: cell-based, human; details: HL-60, DCFH-DA, 1 h
In short: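 Intracellular ROS in HL-60 cells was measured with 2′,7′-dichlorofluorescin diacetate after 1 and 3 h exposure to test compound. Fluorescence was read by flow cytometry, recording 10^4 events per sample with cellular debris omitted. Vehicle served as negative control; results are mean ± S.E.M., compared by ANOVA and Student–Newman–Keuls test.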

[12] = system: HepG2 (human hepatocellular carcinoma); assay: Alamar blue cytotoxicity assay, HepG2; assay type: cell-based
B16-F10 (mouse melanoma) = assay: Alamar blue cytotoxicity assay, B16-F10; assay type: cell-based
[13] = Time-dependent 31P{1H} NMR stability in DMSO solution; assay type: physicochemical
[14] = HL-60, 1 µM, 24 h of incubation
[15] = HL-60, 1 µM, 48 h of incubation
[16] = HL-60, 2 µM, 24 h of incubation
[17] = HL-60, 2 µM, 48 h of incubation
[18] = HL-60, 4 µM, 24 h of incubation
[19] = HL-60, 4 µM, 48 h of incubation

cis-[PtCl(PIP-OH)(PPh3)2]PF6 [CPP]
DNA content (%) G0/G1 (HL-60 cells [1]; [14]): 32.0 ± 5.4 % | DNA content (%) G2/M (HL-60 cells [1]; [14]): 13.2 ± 2.9% | DNA content (%) S (HL-60 cells [1]; [14]): 10.5 ± 1.8% | DNA content (%) Sub-G0/G1 (HL-60 cells [1]; [14]): 25.0 ± 1.6 % | DNA content (%) G0/G1 (HL-60 cells [1]; [15]): 49.7 ± 2.2% | DNA content (%) G2/M (HL-60 cells [1]; [15]): 14.5 ± 0.9% | DNA content (%) S (HL-60 cells [1]; [15]): 12.3 ± 1.6% | DNA content (%) Sub-G0/G1 (HL-60 cells [1]; [15]): 19.8 ± 1.4 % | DNA content (%) G0/G1 (HL-60 cells [1]; [16]): 34.3 ± 2.9 % | DNA content (%) G2/M (HL-60 cells [1]; [16]): 15.0 ± 2.5% | DNA content (%) S (HL-60 cells [1]; [16]): 10.3 ± 1.1% | DNA content (%) Sub-G0/G1 (HL-60 cells [1]; [16]): 29.2 ± 0.9 % | DNA content (%) G0/G1 (HL-60 cells [1]; [17]): 48.5 ± 3.1% | DNA content (%) G2/M (HL-60 cells [1]; [17]): 14.1 ± 1.5% | DNA content (%) S (HL-60 cells [1]; [17]): 14.3 ± 0.8% | DNA content (%) Sub-G0/G1 (HL-60 cells [1]; [17]): 25.8 ± 3.8 % | DNA content (%) G0/G1 (HL-60 cells [1]; [18]): 26.7 ± 4.6 % | DNA content (%) G2/M (HL-60 cells [1]; [18]): 15.3 ± 2.6% | DNA content (%) S (HL-60 cells [1]; [18]): 10.1 ± 1.4% | DNA content (%) Sub-G0/G1 (HL-60 cells [1]; [18]): 26.2 ± 4.1 % | DNA content (%) G0/G1 (HL-60 cells [1]; [19]): 41.9 ± 8.6% | DNA content (%) G2/M (HL-60 cells [1]; [19]): 12.8 ± 2.8% | DNA content (%) S (HL-60 cells [1]; [19]): 8.0 ± 2.0 % | DNA content (%) Sub-G0/G1 (HL-60 cells [1]; [19]): 27.3 ± 7.0 % | mitochondrial transmembrane potential (HL-60 cells [2]): induced loss of the mitochondrial transmembrane potential | more potent than PIP-OH ([3]; MCF-7, ratio of IC50): 3.6 fold | more potent than piplartine ([3]; MCF-7, ratio of IC50): 1.5 fold | IC50 ([3]; read-out: IC50 in µM, MCF-7, alamar blue, 72 h): 6.8 µM | IC50 [4]: 10.3 µM | more potent than PIP-OH ([5]; SCC-9, ratio of IC50): 3.8 fold | more potent than piplartine ([5]; SCC-9, ratio of IC50): 2.7 fold | IC50 ([5]; read-out: IC50 in µM, SCC-9, alamar blue, 72 h): 6.2 µM | cell morphology (HL-60 cells [6]; HL-60, May-Grunwald-Giemsa): reduction in the cell volume, chromatin condensation and fragmentation of the nuclei | forward light scatter (FSC) (HL-60 cells [6]; HL-60, flow cytometry): decrease in FSC | side scatter (SCC) (HL-60 cells [6]; HL-60, flow cytometry): transient increase in SCC | more potent than PIP-OH ([7]; HCT116, ratio of IC50): 2.4 fold | more potent than piplartine ([7]; HCT116, ratio of IC50): 1.1 fold | IC50 ([7]; read-out: IC50 in µM, HCT116, alamar blue, 72 h): 4.8 µM | more potent than PIP-OH ([8]; HL-60, ratio of IC50): 4.5 fold | more potent than piplartine ([8]; HL-60, ratio of IC50): 7.4 fold | IC50 ([8]; read-out: IC50 in µM, HL-60, alamar blue, 72 h): 1.9 µM | more potent than PIP-OH ([9]; K-562, ratio of IC50): 21.1 fold | more potent than piplartine ([9]; K-562, ratio of IC50): 16.9 fold | IC50 ([9]; read-out: IC50 in µM, K-562, alamar blue, 72 h): 1.1 µM | apoptotic cells (annexin V-FITC/PI) (HL-60 cells [10]): increasing in apoptotic cells with more pronounced effect after 48 h | ethidium bromide fluorescence (displacement from ctDNA) (calf thymus DNA (ctDNA)): did not reduce the ethidium bromide fluorescence | more potent than PIP-OH ([11]; HSC-3, ratio of IC50): 1.7 fold | more potent than piplartine ([11]; HSC-3, ratio of IC50): 14.1 fold | IC50 ([11]; read-out: IC50 in µM, HSC-3, alamar blue, 72 h): 1 µM | ROS levels (ROS in HL-60 cells): caused increasing in the ROS levels | more potent than piplartine ([12]; HepG2, ratio of IC50): 1.4 fold | IC50 ([12]; read-out: IC50 in µM, HepG2, alamar blue, 72 h): 4.4 µM | more potent than PIP-OH (B16-F10 (mouse melanoma); B16-F10, ratio of IC50): 56.9 fold | more potent than piplartine (B16-F10 (mouse melanoma); B16-F10, ratio of IC50): 9.6 fold | IC50 (B16-F10 (mouse melanoma); read-out: IC50 in µM, B16-F10, alamar blue, 72 h): 1.1 µM | stability in solution (31P{1H} NMR) ([13]; after 1 h of incubation): significant dissociation of PIP-OH ligand from the metal complex | stability in solution (31P{1H} NMR) ([13]; after 48 h): most the PIP-OH was dissociated from the metal complex

— publication PMC6198128 (Redox Biology, 2018)
